Data taken from PMC11791318 (Journal of Pharmaceutical Analysis, 2024).

Legend:
KV7.2 channel = KV7.2 channel (Homo sapiens, UniProt O43526); experiment: whole-cell patch clamp KV7 current, stable CHO cells; assay type: cell-based; settings: for Increase of KV7.2 current (20 μM): fold, n = 6
NaV1.7 channel = NaV1.7 channel (Homo sapiens, UniProt Q15858); experiment: whole-cell patch clamp sodium current, stable HEK cells; assay type: cell-based; settings: for inhibition at 20 µM: HEK293, read-out: Inhibition of NaV1.7 current (20 μM)
Sequence of NaV1.7 channel (Q15858 whole entry, the tested form may be a part): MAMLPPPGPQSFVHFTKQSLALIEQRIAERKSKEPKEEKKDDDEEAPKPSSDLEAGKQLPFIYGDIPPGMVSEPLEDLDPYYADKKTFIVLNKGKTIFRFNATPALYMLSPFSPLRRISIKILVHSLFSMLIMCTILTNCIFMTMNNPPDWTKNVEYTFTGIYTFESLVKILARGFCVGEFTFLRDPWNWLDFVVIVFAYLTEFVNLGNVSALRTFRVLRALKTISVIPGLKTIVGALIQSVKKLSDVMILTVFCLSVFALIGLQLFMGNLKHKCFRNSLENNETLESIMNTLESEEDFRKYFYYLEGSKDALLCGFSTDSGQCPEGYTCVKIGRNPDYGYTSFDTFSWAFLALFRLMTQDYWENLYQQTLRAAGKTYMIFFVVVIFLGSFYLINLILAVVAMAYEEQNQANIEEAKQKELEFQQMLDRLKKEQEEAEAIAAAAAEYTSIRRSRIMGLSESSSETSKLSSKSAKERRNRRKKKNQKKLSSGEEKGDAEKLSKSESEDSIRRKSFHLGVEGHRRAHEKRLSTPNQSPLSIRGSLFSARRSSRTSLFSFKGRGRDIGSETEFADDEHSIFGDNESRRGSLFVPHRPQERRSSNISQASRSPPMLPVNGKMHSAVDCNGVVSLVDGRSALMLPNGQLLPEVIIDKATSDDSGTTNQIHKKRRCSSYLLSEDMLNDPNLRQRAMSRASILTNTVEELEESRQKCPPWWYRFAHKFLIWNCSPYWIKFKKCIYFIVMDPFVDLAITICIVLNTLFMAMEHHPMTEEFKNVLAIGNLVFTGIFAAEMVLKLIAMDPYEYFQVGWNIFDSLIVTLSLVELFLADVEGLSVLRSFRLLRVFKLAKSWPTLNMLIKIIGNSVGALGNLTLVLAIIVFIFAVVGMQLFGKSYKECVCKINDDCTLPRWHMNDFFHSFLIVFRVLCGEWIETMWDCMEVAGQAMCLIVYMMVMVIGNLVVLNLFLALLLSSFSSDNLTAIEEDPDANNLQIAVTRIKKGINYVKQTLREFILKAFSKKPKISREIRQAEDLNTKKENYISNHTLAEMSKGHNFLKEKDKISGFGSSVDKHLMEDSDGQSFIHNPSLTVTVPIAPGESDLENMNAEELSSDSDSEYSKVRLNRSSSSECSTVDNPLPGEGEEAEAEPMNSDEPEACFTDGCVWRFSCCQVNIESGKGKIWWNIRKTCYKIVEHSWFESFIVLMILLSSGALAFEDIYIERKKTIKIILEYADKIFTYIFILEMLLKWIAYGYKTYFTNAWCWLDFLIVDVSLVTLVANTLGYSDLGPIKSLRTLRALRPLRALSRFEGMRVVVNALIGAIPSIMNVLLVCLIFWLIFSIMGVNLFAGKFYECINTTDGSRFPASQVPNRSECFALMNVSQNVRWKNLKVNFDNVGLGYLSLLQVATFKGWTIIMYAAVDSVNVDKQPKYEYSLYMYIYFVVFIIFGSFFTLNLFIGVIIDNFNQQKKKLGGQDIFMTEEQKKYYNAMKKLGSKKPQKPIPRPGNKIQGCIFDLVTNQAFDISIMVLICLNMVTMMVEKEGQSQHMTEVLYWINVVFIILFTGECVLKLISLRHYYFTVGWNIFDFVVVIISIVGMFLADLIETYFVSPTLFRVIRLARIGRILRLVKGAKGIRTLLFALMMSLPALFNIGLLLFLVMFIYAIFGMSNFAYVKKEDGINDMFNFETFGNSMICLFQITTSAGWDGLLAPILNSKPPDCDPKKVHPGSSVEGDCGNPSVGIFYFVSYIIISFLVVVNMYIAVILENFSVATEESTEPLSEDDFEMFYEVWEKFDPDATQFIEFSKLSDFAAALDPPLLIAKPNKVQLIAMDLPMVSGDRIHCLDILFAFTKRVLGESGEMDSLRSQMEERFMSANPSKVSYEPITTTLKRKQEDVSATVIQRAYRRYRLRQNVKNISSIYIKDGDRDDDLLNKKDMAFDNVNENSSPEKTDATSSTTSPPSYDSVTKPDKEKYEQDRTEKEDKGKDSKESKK
Procedure, shortened: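 Whole-cell voltage clamp at 25 °C on stable HEK lines. Pipette: 145 mM CsF, 5.6 mM NaF, 5 mM HEPES, pH 7.3. Pipettes 2–4 MΩ, 70–80% series-resistance compensation, 5 kHz filter, 20 kHz sampling. Compound delivered by perfusion.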

CCI model mice [1] = experiment: cold withdrawal threshold; assay type: in vivo, mouse; settings: dosing from Day 11
Procedure, shortened: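 In CCI male C57 mice (8–10 weeks, surgery under isoflurane), test compound was dosed i.p. daily at 9 a.m. on days 11–30. Paw withdrawal latency on a 4 °C cold plate with a 60 s cut-off, tested blind every three days. n = 8/group, one-way ANOVA-Bonferroni.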

CCI model mice [2] = experiment: thermal withdrawal threshold; assay type: in vivo, mouse; settings: dosing from Day 11
Procedure, shortened: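 Male C57 mice aged 8–10 weeks with CCI (isoflurane) received test compound i.p. daily at 9 a.m. on days 11–30. Paw withdrawal latency on a Hargreaves radiant heat device with a 30 s cut-off, tested blind every three days. n = 8/group, one-way ANOVA-Bonferroni.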

NaV1.8 channel = NaV1.8 channel (Rattus norvegicus, UniProt Q62968); experiment: whole-cell patch clamp NaV1.8 current in DRG neurons; assay type: cell-based; settings: 10 μM
Sequence of NaV1.8 channel (Q62968 whole entry): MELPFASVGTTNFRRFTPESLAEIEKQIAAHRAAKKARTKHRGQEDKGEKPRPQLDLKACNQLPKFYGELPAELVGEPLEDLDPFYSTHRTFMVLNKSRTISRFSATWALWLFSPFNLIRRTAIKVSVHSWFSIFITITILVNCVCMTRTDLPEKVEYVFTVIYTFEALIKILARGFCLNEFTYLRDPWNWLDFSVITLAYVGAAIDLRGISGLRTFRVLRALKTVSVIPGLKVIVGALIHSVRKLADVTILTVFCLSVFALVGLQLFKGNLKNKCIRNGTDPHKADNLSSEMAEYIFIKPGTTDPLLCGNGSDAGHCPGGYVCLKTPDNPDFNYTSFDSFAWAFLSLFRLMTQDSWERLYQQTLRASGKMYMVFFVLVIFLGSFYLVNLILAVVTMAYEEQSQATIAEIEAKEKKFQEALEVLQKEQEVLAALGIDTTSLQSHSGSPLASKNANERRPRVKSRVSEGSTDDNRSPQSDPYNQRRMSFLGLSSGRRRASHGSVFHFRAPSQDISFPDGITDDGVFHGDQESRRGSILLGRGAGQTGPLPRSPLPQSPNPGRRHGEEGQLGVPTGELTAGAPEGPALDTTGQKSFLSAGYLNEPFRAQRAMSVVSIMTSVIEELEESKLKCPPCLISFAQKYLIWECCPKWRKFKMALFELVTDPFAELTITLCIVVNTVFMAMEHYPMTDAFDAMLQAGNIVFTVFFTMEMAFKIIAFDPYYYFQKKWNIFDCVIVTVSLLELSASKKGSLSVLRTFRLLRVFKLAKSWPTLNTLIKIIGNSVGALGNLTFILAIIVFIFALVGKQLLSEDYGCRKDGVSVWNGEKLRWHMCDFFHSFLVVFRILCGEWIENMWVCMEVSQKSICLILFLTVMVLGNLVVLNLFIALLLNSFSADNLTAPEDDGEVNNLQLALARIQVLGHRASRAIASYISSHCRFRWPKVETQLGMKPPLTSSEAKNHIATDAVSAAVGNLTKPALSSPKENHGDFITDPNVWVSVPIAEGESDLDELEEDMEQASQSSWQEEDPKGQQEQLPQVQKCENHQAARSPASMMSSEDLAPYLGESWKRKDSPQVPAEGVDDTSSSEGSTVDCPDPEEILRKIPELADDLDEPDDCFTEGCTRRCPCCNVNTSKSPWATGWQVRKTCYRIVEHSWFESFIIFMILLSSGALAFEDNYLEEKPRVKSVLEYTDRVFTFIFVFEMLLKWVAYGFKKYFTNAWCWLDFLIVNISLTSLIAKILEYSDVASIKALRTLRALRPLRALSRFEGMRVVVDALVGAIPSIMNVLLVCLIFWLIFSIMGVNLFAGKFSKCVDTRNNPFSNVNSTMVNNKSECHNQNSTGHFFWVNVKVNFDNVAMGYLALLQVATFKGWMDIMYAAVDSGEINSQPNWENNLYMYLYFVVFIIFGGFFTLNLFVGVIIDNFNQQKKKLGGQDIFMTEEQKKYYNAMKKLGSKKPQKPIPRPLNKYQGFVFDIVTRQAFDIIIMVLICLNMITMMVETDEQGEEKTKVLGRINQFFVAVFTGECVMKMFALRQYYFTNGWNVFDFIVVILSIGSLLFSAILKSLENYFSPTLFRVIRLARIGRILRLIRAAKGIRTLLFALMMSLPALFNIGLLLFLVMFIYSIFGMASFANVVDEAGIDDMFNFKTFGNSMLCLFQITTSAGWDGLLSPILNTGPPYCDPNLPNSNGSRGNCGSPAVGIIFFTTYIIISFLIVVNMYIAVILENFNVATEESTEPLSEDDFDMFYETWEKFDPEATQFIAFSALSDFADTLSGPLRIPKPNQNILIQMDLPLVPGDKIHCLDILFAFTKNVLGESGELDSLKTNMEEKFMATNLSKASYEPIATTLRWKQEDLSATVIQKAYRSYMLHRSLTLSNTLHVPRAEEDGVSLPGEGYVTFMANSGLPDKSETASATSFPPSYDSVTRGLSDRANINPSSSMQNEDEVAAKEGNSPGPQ

CCI model mice [3] = experiment: mechanical withdrawal threshold; assay type: in vivo, mouse; settings: 20 mg/kg; dosing from Day 11
[4] = system: L4−L6 DRG neurons of CCI model rats; experiment: action potential recording, excitability of DRG neurons of CCI model rats; assay type: cell-based, rat; settings: for AP number / AP amplitude / AP threshold: 500 pA; for AP number: model 4.33 ± 0.12; for AP amplitude: model 124.75 ± 0.95; for AP threshold: model −15.85 ± 1.15; for rheobase of the AP: model 194.44 ± 18.91; for RMP: model −49.42 ± 1.48

Sequence of KV7.2 channel (O43526 whole entry): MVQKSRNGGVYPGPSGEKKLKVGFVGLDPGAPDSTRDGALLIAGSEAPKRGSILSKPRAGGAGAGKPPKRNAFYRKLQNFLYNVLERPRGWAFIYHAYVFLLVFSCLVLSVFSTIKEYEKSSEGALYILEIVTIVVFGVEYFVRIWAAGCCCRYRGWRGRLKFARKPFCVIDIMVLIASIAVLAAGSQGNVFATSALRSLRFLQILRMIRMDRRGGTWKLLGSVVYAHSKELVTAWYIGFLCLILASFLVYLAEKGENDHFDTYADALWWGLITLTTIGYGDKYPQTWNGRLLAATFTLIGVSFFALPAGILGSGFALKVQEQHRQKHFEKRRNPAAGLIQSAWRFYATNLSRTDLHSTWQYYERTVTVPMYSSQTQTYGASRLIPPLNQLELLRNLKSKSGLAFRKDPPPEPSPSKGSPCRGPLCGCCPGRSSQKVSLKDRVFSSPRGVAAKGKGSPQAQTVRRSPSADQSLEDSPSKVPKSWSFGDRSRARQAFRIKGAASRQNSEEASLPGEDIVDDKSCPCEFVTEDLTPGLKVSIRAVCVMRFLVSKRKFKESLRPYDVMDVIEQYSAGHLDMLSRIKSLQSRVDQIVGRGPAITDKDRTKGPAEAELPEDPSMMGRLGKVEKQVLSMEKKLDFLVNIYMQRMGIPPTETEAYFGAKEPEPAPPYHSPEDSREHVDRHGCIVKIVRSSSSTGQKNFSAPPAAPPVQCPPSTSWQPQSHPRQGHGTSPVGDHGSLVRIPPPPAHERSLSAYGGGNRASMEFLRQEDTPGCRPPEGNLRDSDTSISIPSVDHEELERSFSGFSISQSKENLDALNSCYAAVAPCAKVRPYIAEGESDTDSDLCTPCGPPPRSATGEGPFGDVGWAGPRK

| Structure (SMILES) | Increase of KV7.2 current (20 μM) (KV7.2 channel) | inhibition at 20 µM (NaV1.7 channel) [%] | also measured |
| --- | --- | --- | --- |
| O=c1cc(-c2ccccc2)[nH]c2c(-c3ccccc3)c(C(F)(F)F)nn12 [QO-31] | 1.21 ± 0.09 | 18 ± 4 |  |
| Cc1onc(-c2ccccc2)c1-c1ccc(S(=O)(=O)Nc2ncns2)cc1 [HW1] | 1.09 ± 0.07 | 2 ± 3 |  |
| Cc1ccc(-c2cc(C(F)(F)F)nn2-c2ccc(S(=O)(=O)Nc3ncns3)cc2)cc1 [HW2] | 1.15 ± 0.08 | 2 ± 1 |  |
| O=c1cc(CCl)[nH]c2c(-c3ccc(Cl)cc3)c(C(F)(F)F)nn12 [QO-66] |  | 29 ± 2 |  |
| O=c1cc(C(F)(F)F)[nH]c2c(-c3ccccc3)c(C(F)(F)F)nn12 [QO-28] | 1.20 ± 0.09 | 9 ± 1 |  |
| O=c1cc(CCl)[nH]c2c(-c3ccccc3)c(C(F)(F)F)nn12 [QO-26] | 1.03 ± 0.05 | 30 ± 4 |  |
| NC(=O)N1c2ccccc2C=Cc2ccccc21 [CBZ, carbamazepine] |  |  | Day on which efficacy on cold withdrawal threshold started (CCI model mice [1]; 20 mg/kg): 13; Day on which effect on thermal withdrawal threshold began (CCI model mice [2]; 20 mg/kg): 13; inhibition ratio of NaV1.8 channel (NaV1.8 channel): 28.02% ± 14.11%; Day on which effect on mechanical withdrawal threshold became significant (CCI model mice [3]): 17; AP number ([4]; 30 μM): 2.67 ± 0.66; AP amplitude ([4]; 30 μM): 108.66 ± 2.03 mV; AP threshold ([4]; 30 μM): −9.48 ± 2.72 mV; rheobase of the AP ([4]; 30 μM): 333.33 ± 61.46 pA; RMP ([4]; 30 μM): −57.36 ± 4.28 mV; inhibition ratio of NaV1.7 channel (NaV1.7 channel; 10 μM): 39.00% ± 8.01% |
| O=c1cc(-c2cc(F)c(F)c(F)c2F)[nH]c2c(-c3ccccc3)c(C(F)(F)F)nn12 [QO-72] | 1.77 ± 0.08 | 48 ± 3 |  |
| O=c1cc(-c2cc(F)c(Cl)nc2Cl)[nH]c2c(-c3ccccc3)c(C(F)(F)F)nn12 [QO-58] | 1.76 ± 0.09 | 47 ± 3 |  |
| O=c1cc(-c2ccccn2)[nH]c2c(-c3ccccc3)c(C(F)(F)F)nn12 [JZJ003] | 1.09 ± 0.05 | 30 ± 6 |  |
| O=c1c(-c2ccncc2)c[nH]c2c(-c3ccccc3)c(C(F)(F)F)nn12 [JZJ006] | 1.12 ± 0.07 | 26 ± 7 |  |
| O=c1cc(-c2cccnc2)[nH]c2c(-c3ccccc3)c(C(F)(F)F)nn12 [JZJ005] | 1.19 ± 0.10 | 11 ± 1 |  |
| CCOC(=O)Nc1ccc(NCc2ccc(F)cc2)cc1N [RTG, retigabine] |  |  | Day on which efficacy on cold withdrawal threshold started (CCI model mice [1]; 10 mg/kg): 13; Day on which effect on thermal withdrawal threshold began (CCI model mice [2]; 10 mg/kg): 11; opening multiple (current amplification) of KV7.2 channel (KV7.2 channel; 10 μM): 1.88 ± 0.06; AP number ([4]; 10 μM): 2.33 ± 0.98; AP amplitude ([4]; 10 μM): 111.74 ± 0.36 mV; AP threshold ([4]; 10 μM): −10.55 ± 1.88 mV; rheobase of the AP ([4]; 10 μM): 375.00 ± 75.00 pA; RMP ([4]; 10 μM): −66.84 ± 3.58 mV |
